In ChEMBL document CHEMBL2311346, “An unprecedented reversible mode of action of β-lactams for the inhibition of human fatty acid amide hydrolase (hFAAH)” (Eur J Med Chem, 2013):
The source made the active and inactive calls. The calls are words filed in the database; no cut-off is given here.

Legend:
Monoglyceride lipase = target: T1, Monoglyceride lipase (Homo sapiens, UniProt Q99685); experiment: Inhibition of human recombinant MAGL using [3H]-2-OG as substrate incubated for 30 mins at room temperature followed by incubation at 37 degC for 10 mins by liquid scintillation assay
T1 sequence (Q99685 whole entry): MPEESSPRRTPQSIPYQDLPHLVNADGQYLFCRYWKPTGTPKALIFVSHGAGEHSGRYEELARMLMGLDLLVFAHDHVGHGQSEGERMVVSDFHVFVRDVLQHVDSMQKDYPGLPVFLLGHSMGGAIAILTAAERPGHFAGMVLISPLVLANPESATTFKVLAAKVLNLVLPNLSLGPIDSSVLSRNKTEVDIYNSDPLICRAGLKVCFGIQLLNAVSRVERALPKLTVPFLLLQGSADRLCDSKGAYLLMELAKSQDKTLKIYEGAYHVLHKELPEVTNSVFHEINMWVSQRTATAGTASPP
Outline: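 Purified human recombinant MAGL in 10 mM Tris–HCl, 1 mM EDTA, 0.1% BSA, pH 8.0, with compound in DMSO (DMSO controls) and [3H]-2-OG (2 µM final). Preincubated 20 °C for 30 min, then 37 °C for 10 min. Ice-cold chloroform/methanol stop; lower chloroform phase counted by liquid scintillation; buffer-only blank subtracted.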

[1] = target: T2, Fatty-acid amide hydrolase 1 (Homo sapiens, UniProt O00519); experiment: Inhibition of human recombinant FAAH-mediated [3H]AEA hydrolysis after 10 mins by liquid scintillation assay
T2 sequence (O00519 whole entry): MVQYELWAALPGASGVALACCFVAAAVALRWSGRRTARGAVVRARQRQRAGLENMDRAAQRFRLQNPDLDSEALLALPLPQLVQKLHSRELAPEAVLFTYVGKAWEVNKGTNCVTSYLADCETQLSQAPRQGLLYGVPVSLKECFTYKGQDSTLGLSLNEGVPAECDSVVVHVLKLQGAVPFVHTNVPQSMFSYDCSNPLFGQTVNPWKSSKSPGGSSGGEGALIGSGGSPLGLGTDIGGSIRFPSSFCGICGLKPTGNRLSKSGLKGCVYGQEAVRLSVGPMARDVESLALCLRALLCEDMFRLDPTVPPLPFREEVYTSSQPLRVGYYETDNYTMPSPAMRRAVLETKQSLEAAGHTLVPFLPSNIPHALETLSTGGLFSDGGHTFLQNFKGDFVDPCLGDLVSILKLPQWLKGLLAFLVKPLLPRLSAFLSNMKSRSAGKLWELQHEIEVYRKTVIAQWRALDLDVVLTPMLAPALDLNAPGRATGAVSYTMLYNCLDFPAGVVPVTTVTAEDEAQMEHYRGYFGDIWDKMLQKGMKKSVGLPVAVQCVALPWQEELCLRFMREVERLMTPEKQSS
Outline: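 Human recombinant FAAH in 10 mM Tris–HCl, 1 mM EDTA, 0.1% BSA, pH 7.4, with compound in DMSO (DMSO controls) and [3H]-AEA (2 µM final), 37 °C for 10 min. Ice-cold chloroform/methanol stop, centrifugation, [3H]-ethanolamine in upper methanol/buffer phase counted by scintillation. Buffer-only blank subtracted; IC50 from three independent experiments.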

[2] = target: T3, Fatty-acid amide hydrolase 1 (Homo sapiens) (UniProt O00519); experiment: Irreversible inhibition of human recombinant FAAH using [3H]AEA as substrate incubated up to 90 mins by compound dilution method
T3 sequence (whole entry): T2 sequence (O00519 whole entry)

[3] = target: T3, Fatty-acid amide hydrolase 1 (Homo sapiens); experiment: Competitive reversible inhibition of human recombinant FAAH using [3H]AEA as substrate incubated up to 90 mins by compound dilution method
Outline: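 Wash-out: human recombinant FAAH (27.5 µg) preincubated 1 h at room temperature with inhibitor or DMSO in 15 µL, at concentrations inhibiting before but not after dilution; diluted 100-fold in assay buffer. Aliquots taken at 0, 30 and 90 min post-dilution, given [3H]-AEA (2 µM final), 37 °C for 30 min; stopped with chloroform/methanol; aqueous phase counted; buffer blank subtracted.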

Homo sapiens = species: Homo sapiens; experiment: Selectivity ratio of IC50 for human recombinant MAGL to IC50 for human recombinant FAAH
[4] = target: T4, Monoglyceride lipase (Homo sapiens) (UniProt Q99685); experiment: Inhibition of human recombinant MAGL using [3H]-2-OG as substrate at 1 mM incubated for 30 mins at room temperature followed by incubation at 37 degC for 10 mins by liquid scintillation assay
T4 sequence (whole entry): T1 sequence (Q99685 whole entry)

SMILES | IC50 (Monoglyceride lipase) [nM] | IC50 [1] [nM] | also measured
C=CCNC(=O)N1C[C@@H]([C@@H](C)OC(=O)COCc2ccccc2)C1=O | 56800 | 70.9 | –
C=CCCC(=O)N1C[C@@H]([C@@H](C)OC(=O)CCCc2ccccc2)C1=O | 4060 | – | –
C=CCCC(=O)N1C[C@@H]([C@@H](C)OC(=O)CCCc2ccncc2)C1=O | – | 310 | –
NC(=O)c1cccc(-c2cccc(OC(=O)NC3CCCCC3)c2)c1 | – | – | inhibition [2]: Active
C=CCCC(=O)N1C[C@@H]([C@@H](C)OC(=O)NCCc2ccccc2)C1=O | – | 33.2 | –
C=CCNC(=S)N1C[C@@H]([C@@H](C)OC(=O)COCc2ccccc2)C1=O | 122000 | 1040 | –
C=CCOC(=O)N1C[C@@H]([C@@H](C)OC(=O)CCCc2ccccc2)C1=O | 10300 | 3.65 | inhibition [3]: Active; Ratio IC50 (Homo sapiens): 2800
O=C(CCCCCCc1ccccc1)c1nc2ncccc2o1 | – | – | inhibition [3]: Active
C=CCNC(=O)N1C[C@@H]([C@@H](C)OC(=O)CCCc2ccccc2)C1=O | 98400 | 5.56 | Ratio IC50 (Homo sapiens): 18000
C=CCNC(=O)N1C[C@@H]([C@@H](C)OC(=O)NCCc2ccccc2)C1=O | – | 28.6 | –
C=CCOC(=O)N1C[C@@H]([C@@H](C)OC(=O)COCc2ccccc2)C1=O | – | 30.1 | –
C=CCCC(=O)N1C[C@@H]([C@@H](C)OC(=O)COCc2ccccc2)C1=O | – | 30.9 | –
C=CCOC(=O)N1C[C@@H]([C@@H](C)OC(=O)NCCc2ccccc2)C1=O | – | 12.1 | –
C=CCNC(=S)N1C[C@@H]([C@@H](C)OC(=O)NCCc2ccccc2)C1=O | – | 959 | inhibition (INH) [4]: 25%
C=CCNC(=S)N1C[C@@H]([C@@H](C)OC(=O)CCCc2ccccc2)C1=O | – | 146 | inhibition (INH) [4]: 60%
CCCSC(=O)N1C[C@@H]([C@@H](C)OC(=O)CCCc2ccccc2)C1=O | 19000 | 12.1 | inhibition [3]: Active
